S1P2 antag = human S1P2 receptor antagonists, primary screen, cell-based | cell-based S1P2 antagonist assay, inhibition at 5 uM | 97,000 tested, 0.21% active | AID 736, 2007 | inhibition, % at 5 µM; in the data active means inhibition above about 45%;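 further: CRE beta-lactamase reporter cells expressing human S1P2 stimulated with S1P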
S1P2 ag = S1P2 receptor agonists, primary screen, cell-based | Sphingosine 1-phosphate receptor 2 (Homo sapiens), O95136 | S1P2-expressing cell line, agonist reporter read-out | activation, % at 4.5 µM | 97,000 tested, 0.46% active | AID 729, 2007; in the data active means activation above about 16%
GALR2 agonist = GALR2 receptor agonists, primary screen, cell-based; Galanin receptor type 2 (Homo sapiens), O43603; GALR2-expressing cells, agonist activation read-out; activation, % (test concentration not listed); 140,000 tested, 0.48% active; AID 803, 2007; in the data active means activation above about 5%, passing the limit was not always enough
Target sequence (O43603 whole entry, looked up): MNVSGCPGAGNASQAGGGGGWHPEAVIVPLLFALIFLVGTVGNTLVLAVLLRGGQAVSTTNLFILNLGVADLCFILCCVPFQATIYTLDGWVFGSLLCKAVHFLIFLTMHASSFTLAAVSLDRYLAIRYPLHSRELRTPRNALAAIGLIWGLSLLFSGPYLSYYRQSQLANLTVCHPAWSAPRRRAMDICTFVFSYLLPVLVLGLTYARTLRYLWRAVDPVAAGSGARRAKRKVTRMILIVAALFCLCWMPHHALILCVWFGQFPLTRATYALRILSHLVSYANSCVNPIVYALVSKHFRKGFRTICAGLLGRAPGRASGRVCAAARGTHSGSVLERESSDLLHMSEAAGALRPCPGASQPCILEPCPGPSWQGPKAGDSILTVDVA
GALR2 blocker = GALR2 antagonists in receptor-expressing cells, primary screen | AID 828, 2007 | antagonist mode | inhibition, % at 4 µM | Galanin receptor type 2 (Homo sapiens), O43603 | 140,000 tested, 0.39% active; in the data active means inhibition above about 27%;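 further: cells stimulated with galanin 1-16 at roughly its EC80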
Rev-RRE block = HIV-1 Rev-RRE binding inhibitors, primary screen, biochemical, FRET, protein-RNA interaction | 97,000 tested, 0.79% active | AID 704, 2007 | Rev peptide-RRE RNA binding | P05866 | inhibition, % at 8 µM;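 active means inhibition above the screen-wide mean plus 3 SD, cut at about 35% in these data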
Target sequence (P05866 whole entry, looked up): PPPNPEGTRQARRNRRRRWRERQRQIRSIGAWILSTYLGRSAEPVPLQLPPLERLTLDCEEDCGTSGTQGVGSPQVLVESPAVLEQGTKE
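Test system: labelled RRE RNA duplex and labelled Rev peptide. Times: 5 min compound–RNA preincubation, then 15 min with peptide, 25 °C. Doses: single-dose 8 µM. Measured by: FRET, excitation 480 nm, emission 540 nm donor and 671 nm acceptor. Measure: % inhibition of FRET ratio versus controls.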
A number is an active result; n = inactive; x = no result given; [ ] = remark or other dose. Most compounds without a hit are left out; they make up all but 1.6% or so of the library.

SMILES	S1P2 antag	S1P2 ag	GALR2 agonist	GALR2 blocker	Rev-RRE block
C=CCN1C(=O)/C(=C/c2ccc(N(C)C)cc2)S/C1=N\c1nnc(CC)s1	n	n	n	n	131[fluorescence artefact?]
CCN(CC)c1ccc(NC(=O)Nc2ccccc2C(F)(F)F)cc1	n	62	n	n	n
CCN1CC=C2C(C#N)=C(N)C(C#N)(C#N)C(CCc3ccccc3)C2C1 (stereo unspecified)	n	n	n	n	86[fluorescence artefact?]
O=C1/C(=C/c2cccnc2)SC(=S)N1c1ccccc1	x	x	n	n	x
O=C(O)CCCN1C(=O)/C(=C/c2ccc(-c3nc4ccccc4s3)o2)SC1=S	n	n	n	n	71
COc1cc(/C=N/c2oc(-c3ccccc3)cc2C#N)ccc1O	n	n	n	n	40
CCN(CC)c1c2c(c(C#N)c3nc4ccccc4n13)CCC2	n	19.5	n	n	n
O=C1OCCN1C(=O)[C@H]1[C@H](c2ccc(F)cc2)C(c2ccc(F)cc2)=NN1c1ccccc1	x	x	n	n	x
COc1ccc(OC)c(C2C3CN(C(C)C)CC=C3C(C#N)=C(N)C2(C#N)C#N)c1 (stereo unspecified)	n	n	n	n	82
CCN(CC)C(=O)c1sc2nc(-c3cccs3)cc(-c3ccc(Cl)cc3)c2c1N	n	n	n	n	n
COc1ccc(C(C)(C)C)cc1NC(=S)NCCN1CCOCC1	x	x	n	n	x
Nc1nc(Cl)cc(N2CCC(c3cc(-c4ccc(Cl)cc4)n[nH]3)CC2)n1	82	n	n	n	n
CNc1ccc(Br)cc(C(=O)/C=C/c2ccc(OC)cc2OC)c1=O	x	x	n	n	x
O=C(Nc1nc2c(s1)CN(Cc1ccccc1)CC2)c1cccc(S(=O)(=O)N2CCc3ccccc32)c1	n	n	n	n	121.9[fluorescence artefact?]
CC(=O)c1ccc(N2C(=O)C3C(C2=O)C(C(=O)c2ccc(Cl)cc2)N2CCCC32)cc1 (stereo unspecified)	n	n	n	n	62.3
O=c1c(C(c2ccccc2)c2c(O)nc3n(c2=O)CCS3)c(O)nc2n1CCS2	x	x	n	n	x
COc1ccc(O)c(/C=N/Nc2nc(Nc3ccccc3)nc(-n3nc(C)cc3C)n2)c1	n	n	n	n	n
Cc1ccc([N+](=O)[O-])cc1NC(=O)CCCOc1ccccc1	n	n	n	n	n
CCc1ccc2nc(Nc3nc(COC)cc(=O)[nH]3)nc(C)c2c1	n	19	n	n	n
COc1ccc(OC)c(NS(=O)(=O)c2ccc(NC(=O)c3ccc(NS(C)(=O)=O)cc3)cc2)c1	x	x	n	n	x
CSc1nnc(C)c(/C=C/Nc2ccc(C)cc2)n1	n	n	n	n	110[fluorescence artefact?]
CC(C)(C)C(=O)c1sc2nc(-c3cccs3)cc(C(F)(F)F)c2c1N	n	n	n	n	79[fluorescence artefact?]
CCc1cccc(C)c1NC(=O)CNCc1ccccc1	x	x	n	n	x
O=C(Nc1ccc(F)cc1)c1sc2cc(C(F)(F)F)cnc2c1-c1cccs1	84	n	n	n	n
CCOc1ccc(C2C=C(c3ccc(F)cc3)Nc3ncnn32)cc1 (stereo unspecified)	n	n	n	n	57.1
SMILES	S1P2 antag	S1P2 ag	GALR2 agonist	GALR2 blocker	Rev-RRE block
COc1ccc(CCNC(=O)COc2ccc(S(=O)(=O)NC3CCCCC3)cc2Cl)cc1	n	n	n	n	n
NS(=O)(=O)c1ccc(NC(=S)Nc2nn(Cc3ccc(Cl)cc3Cl)cc2Cl)cc1	x	x	n	n	x
c1ccc(N2N=C(c3cccs3)CC2c2ccco2)cc1 (stereo unspecified)	n	47	57	n	n
CCOC(=O)/C(C#N)=C\N(C)C	n	n	n	n	n
COc1ccc(S(=O)(=O)n2nc(-c3cc(OC)c(OC)c(OC)c3)cc2N)cc1OC	x	x	n	n	x
CCOC(=O)C1C(=O)CC(C)(O)C(C(=O)OCC)C1c1ccccc1 (stereo unspecified)	108	n	n	n	n
Clc1ccc(N2N=C(c3cccs3)CC2c2ccco2)cc1 (stereo unspecified)	n	102	70	n	n
CC1Cc2ccccc2N1C(=O)CSc1nnc(Cc2ccccc2)n1CCc1ccccc1 (stereo unspecified)	n	n	n	n	n
CCS(=O)(=O)N1CCC(C(=O)NCCN2CCN(Cc3ccccc3)CC2)CC1	n	n	6.2	n	n
O=C(O)CCCCCN1C(=O)/C(=C\c2ccncc2)SC1=S	x	x	n	n	x
CCCCC1C2=C(CC(C)(C)CC2=O)OC2=C1C(=O)CC(C)(C)C2	x	x	n	n	x
COc1ccc(N=c2sc3ccccc3n2C)cc1	n	n	n	n	n
Cc1cc(NC(=O)COC(=O)c2oc3c(ccc4ccccc43)c2C)no1	x	x	5.1	n	x
COc1cc(/C=N/Nc2nc(Nc3ccc(C)cc3)nc(-n3nc(C)cc3C)n2)cc(OC)c1OC	47.2	n	n	n	n
Cc1cccc(-c2c3c(=O)n(C)c(=O)n(C)c3c3nnc4ccccc4n23)c1	n	n	n	n	49
Cc1oc(C)c2c(=O)ccc3c(c12)OC(N)=C(C#N)C3c1ccccc1 (stereo unspecified)	n	n	n	n	60
c1ccc(Nc2ccccc2Nc2ccccn2)nc1	n	n	n	n	n
CN1C(=O)C(/C(N)=N/NC(=O)c2ccccc2)C2CC1(C)Oc1ccccc12 (stereo unspecified)	x	x	n	n	x
CN1CCN(c2nc(-c3ccccc3)c3cc(Cl)ccc3n2)CC1	n	25	18	n	n
CCOC(=O)c1cc2ccc(OC(=O)c3ccco3)cc2oc1=O	n	150	209	n	n
CCn1c(/C=C/N(C(C)=O)c2ccccc2)[n+](CC)c2ccc(Cl)cc21	x	x	n	n	x
N#CC1=C(N)SC(N)=C(C#N)C1c1ccnc2ccccc12	n	n	n	n	60
C=CCN1C=CC(=C/C=C(/C#N)C(=O)OCC)C=C1	n	n	n	n	138[fluorescence artefact?]
CC1=C(C#N)C(=O)OC(C)(C)C1	n	n	n	n	42.9
COc1ccc(C(=O)c2sc3nc(-c4ccccc4)ccc3c2N)cc1OC	57	n	n	n	97[fluorescence artefact?]
SMILES	S1P2 antag	S1P2 ag	GALR2 agonist	GALR2 blocker	Rev-RRE block
O=C(COc1ccccc1-c1ccccc1)N/N=C/c1ccc2ccccc2c1	x	x	6.8	n	x
C=CCn1c(=O)/c(=C/c2ccc(O)cc2)s/c1=C(/C#N)c1nnc2n1CCCCC2	n	n	n	n	73.5
COc1cc(/C=c2\s/c(=C(/C#N)C(=O)N3CCCC3)n(-c3ccccc3)c2=O)ccc1O	n	n	n	n	46
CCS(=O)(=O)N1CCC(C(=O)NCCc2ccccc2)CC1	n	n	n	n	n
Cn1cnc([N+](=O)[O-])c1NC(C)(C)C	n	n	n	n	n
CN(C)CC(C(=O)c1ccccc1)c1ccccc1 (stereo unspecified)	x	x	n	42	x
Cc1ccc(NC(=O)COC(=O)Cc2ccsc2)cc1S(=O)(=O)N1CCOCC1	x	x	n	n	x

Assay outcomes: PubChem BioAssay, The Scripps Research Institute Molecular Screening Center
